Measurements reported in PMC3184254 (Nature Chemical Biology, 2011).
Read-outs that look alike come from different tables or passages of the source.

How the values were obtained:
MDA-MB-231 cells [1] = test: Clonogenicity assay, MDA-MB-231; assay type: cell-based, human
[2] = Mouse drug metabolism and pharmacokinetic studies; assay type: in vivo; details: intravenous, oral or intraperitoneal administration
[3] = tested on: H3K9me2 levels in J1 mES cells; test: Cellular potency; assay type: cell-based; details: Mus musculus, 48 h, read-out: IC50 cellular potency
muscarinic M2 receptor = muscarinic M2 receptor (Homo sapiens, UniProt P08172); test: Ricerca Selectivity Panel, muscarinic M2; assay type: binding
[4] = Stability in cell media with or without cells; assay type: in vitro ADME; details: with or without MCF7, U2OS or H1299 cells, two types of cell media, 65 h
[5] = tested on: H3K9me2 levels in 22RV1 cells; test: H3K9me2 in-cell western, 22RV1; assay type: cell-based; details: Homo sapiens, 22Rv1, read-out: IC50 for reduction of H3K9me2 levels
[6] = tested on: 26 out of 29 targets in the Ricerca Selectivity Panel; test: Ricerca Selectivity Panel; assay type: binding; details: at 1 μM
panel of 24 kinases = test: Kinase selectivity panel; assay type: biochemical; details: at 1 μM; 24 kinases
[7] = tested on: HSC1-EF1α-EGFP-Puromycin retrovirus in J1 mES cells; test: Reactivation of silent EGFP retrovirus vector, flow cytometry; assay type: cell-based, mouse
[8] = tested on: retrovirus long terminal repeat and MAGEA2 promoter in mES cells; test: Bisulfite sequencing DNA methylation in mES cells; assay type: cell-based, mouse; details: after 10 d of treatment
Summary of the method: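 J1 mouse ES cells were grown on 0.1% gelatin in DMEM with 15% ES-qualified FBS, 4 mM L-glutamine, 0.1 mM nonessential amino acids, 1 mM pyruvate, 0.55 mM 2-mercaptoethanol and LIF. They carried a silenced HSC1 retroviral EGFP-puromycin reporter driven by the EF1a promoter.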

[9] = tested on: H3K9me2 levels in MDA-MB-231 cells; test: H3K9me2 in-cell western, MDA-MB-231; assay type: cell-based, human
PRMT3 = PRMT3 (Homo sapiens, UniProt O60678); test: SAHH-coupled assay, PRMT3; assay type: biochemical
Summary of the method: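 A fluorescence-based coupled assay used S-adenosyl-L-homocysteine hydrolase to follow conversion of cofactor SAM to SAH by the methyltransferase. IC50 values are the average of at least two separate experiments.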

[10] = tested on: DNA methylation on chr3 and chrX in MCF7 cells; test: DNA methylation microarray analysis, MCF7; assay type: cell-based, human; details: 14 d at 70 or 320 nM
MDA-MB-231 cells [11] = test: MTT assay, MDA-MB-231; assay type: cell-based, human; details: Homo sapiens, MDA-MB-231, read-out: EC50 cellular toxicity (MTT)
MCF7 cells = test: Clonogenicity assay, MCF7; assay type: cell-based, human
[12] = Solution stability by 1H NMR and LC-MS; assay type: physicochemical; details: 10 mM in deuterated DMSO and deuterated H2O (90:10), room temperature, 4 weeks
[13] = tested on: H3K9me2 at genomic loci on chr3 and chrX in MCF7 cells; test: ChIP-chip with H3K9me2 antibody; assay type: cell-based, human; details: 320 nM for 14 d
G9a = molecular target: T1, G9a (Homo sapiens, UniProt Q96KQ7); test: Endoproteinase-coupled microfluidic capillary electrophoresis; assay type: biochemical
T1 sequence (Q96KQ7 1-1210): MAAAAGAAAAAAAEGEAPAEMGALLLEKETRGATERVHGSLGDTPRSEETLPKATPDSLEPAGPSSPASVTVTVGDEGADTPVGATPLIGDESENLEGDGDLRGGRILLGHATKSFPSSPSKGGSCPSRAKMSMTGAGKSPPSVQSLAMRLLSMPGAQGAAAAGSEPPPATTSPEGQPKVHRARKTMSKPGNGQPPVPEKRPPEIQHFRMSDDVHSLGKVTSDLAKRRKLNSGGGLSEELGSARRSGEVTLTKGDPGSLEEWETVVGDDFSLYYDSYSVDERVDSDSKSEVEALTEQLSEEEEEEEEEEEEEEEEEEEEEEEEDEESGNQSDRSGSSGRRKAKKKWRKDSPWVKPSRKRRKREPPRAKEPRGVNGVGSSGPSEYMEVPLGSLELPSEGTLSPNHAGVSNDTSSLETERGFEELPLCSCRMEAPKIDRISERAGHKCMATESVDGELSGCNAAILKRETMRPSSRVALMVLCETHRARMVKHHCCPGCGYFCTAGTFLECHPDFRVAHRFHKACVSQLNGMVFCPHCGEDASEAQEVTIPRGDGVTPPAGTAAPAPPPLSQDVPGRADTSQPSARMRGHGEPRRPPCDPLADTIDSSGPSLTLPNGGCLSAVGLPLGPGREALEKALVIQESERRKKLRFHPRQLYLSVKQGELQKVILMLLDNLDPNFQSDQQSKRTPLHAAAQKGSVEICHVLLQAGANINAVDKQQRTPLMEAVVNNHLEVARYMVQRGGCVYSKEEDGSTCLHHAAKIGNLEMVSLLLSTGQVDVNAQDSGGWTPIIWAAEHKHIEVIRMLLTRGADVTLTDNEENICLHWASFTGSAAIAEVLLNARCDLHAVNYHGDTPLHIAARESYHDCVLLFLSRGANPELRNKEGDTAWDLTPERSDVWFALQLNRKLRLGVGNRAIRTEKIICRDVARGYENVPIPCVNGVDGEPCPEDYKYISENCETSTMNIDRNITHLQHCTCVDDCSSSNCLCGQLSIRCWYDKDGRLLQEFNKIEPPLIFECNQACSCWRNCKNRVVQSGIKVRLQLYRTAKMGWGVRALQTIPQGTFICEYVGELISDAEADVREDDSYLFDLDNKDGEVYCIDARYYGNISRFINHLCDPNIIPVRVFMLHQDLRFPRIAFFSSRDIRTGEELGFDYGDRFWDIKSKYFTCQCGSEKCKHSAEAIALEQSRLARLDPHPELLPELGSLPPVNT

PRMT1 = PRMT1 (Homo sapiens, UniProt Q99873); test: BPS Bioscience assay, PRMT1; assay type: biochemical
Sequence of PRMT1 (Q99873 whole entry, species assumed): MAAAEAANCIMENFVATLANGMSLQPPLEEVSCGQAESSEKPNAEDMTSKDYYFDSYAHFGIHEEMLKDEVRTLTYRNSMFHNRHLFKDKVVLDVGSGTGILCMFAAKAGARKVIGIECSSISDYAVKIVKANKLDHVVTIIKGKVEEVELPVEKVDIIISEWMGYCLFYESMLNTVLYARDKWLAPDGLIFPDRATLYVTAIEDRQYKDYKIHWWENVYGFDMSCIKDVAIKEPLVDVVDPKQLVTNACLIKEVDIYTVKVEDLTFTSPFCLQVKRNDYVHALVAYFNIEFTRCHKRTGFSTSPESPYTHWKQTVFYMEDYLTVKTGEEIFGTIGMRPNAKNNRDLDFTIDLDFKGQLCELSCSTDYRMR

Sequence of PRMT3 (O60678 whole entry, species assumed): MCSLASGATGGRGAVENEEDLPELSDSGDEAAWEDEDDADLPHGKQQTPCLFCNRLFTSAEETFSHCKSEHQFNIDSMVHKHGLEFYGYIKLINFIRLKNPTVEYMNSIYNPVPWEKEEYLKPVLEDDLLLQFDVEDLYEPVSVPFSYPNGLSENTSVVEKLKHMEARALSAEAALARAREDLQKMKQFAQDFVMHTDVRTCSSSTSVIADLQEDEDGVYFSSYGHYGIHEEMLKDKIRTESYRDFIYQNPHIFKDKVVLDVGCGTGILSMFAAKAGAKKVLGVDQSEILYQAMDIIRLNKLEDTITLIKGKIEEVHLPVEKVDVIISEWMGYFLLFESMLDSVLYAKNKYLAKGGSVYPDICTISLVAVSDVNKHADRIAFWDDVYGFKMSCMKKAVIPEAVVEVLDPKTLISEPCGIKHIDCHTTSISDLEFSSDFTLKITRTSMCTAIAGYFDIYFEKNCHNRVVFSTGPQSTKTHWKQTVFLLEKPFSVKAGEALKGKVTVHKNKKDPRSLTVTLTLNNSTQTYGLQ
Sequence of muscarinic M2 receptor (P08172 whole entry): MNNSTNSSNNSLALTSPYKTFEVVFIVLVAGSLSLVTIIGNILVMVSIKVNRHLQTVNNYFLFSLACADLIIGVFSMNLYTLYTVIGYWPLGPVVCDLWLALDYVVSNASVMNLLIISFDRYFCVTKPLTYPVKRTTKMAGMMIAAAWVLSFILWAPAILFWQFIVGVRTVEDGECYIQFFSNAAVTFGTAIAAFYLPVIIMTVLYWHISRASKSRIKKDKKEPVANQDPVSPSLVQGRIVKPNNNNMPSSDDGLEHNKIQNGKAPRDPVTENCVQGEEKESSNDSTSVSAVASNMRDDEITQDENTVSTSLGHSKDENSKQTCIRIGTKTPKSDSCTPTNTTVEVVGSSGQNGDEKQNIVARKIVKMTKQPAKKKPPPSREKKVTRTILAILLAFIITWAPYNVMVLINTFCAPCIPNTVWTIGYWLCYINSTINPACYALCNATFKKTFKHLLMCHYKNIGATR

COc1cc2c(NC3CCN(C(C)C)CC3)nc(C3CCCCC3)nc2cc1OCCCN1CCCC1 [UNC0638]
clonogenicity (MDA-MB-231 cells [1]): much less effect | clearance [2]: high | half-life [2]: short | volume distribution [2]: high | IC50 [3]: 138 nM | inhibition at 1 µM (muscarinic M2 receptor): 64% | stability in cell media [4]: did not produce degradation products | IC50 [5]: 48 nM | inhibition [6]: < 30% | inhibition (panel of 24 kinases): < 10% | EGFP+ cells, maximal level ([7]; day 10, UNC0638 100, 250 or 500 nM, untreated 36%): 63% | EGFP+ cells ([7]; day 12): 75% | DNA methylation of retrovirus LTR and MAGEA2 promoter [8]: induced DNA hypomethylation in a concentration-dependent manner | IC90 ([9]; Homo sapiens, MDA-MB-231, read-out: IC90 for reduction of H3K9me2 levels): 250 nM | cellular H3K9me2 levels after 4 d ([9]; MDA-MB-231 cells, 250 or 500 nM): equal or very close to those of G9a and GLP knockdown cells | IC50 ([9]; read-out: IC50 for reduction of H3K9me2 levels, MDA-MB-231 cells, 48 h exposure, in-cell western): 80 nM | IC50 (PRMT3): > 10000 nM | IC50 (PRMT3; SAHH-coupled assay): inactive | total levels of DNA methylation on chr3 and chrX [10]: not altered | EC50 (MDA-MB-231 cells [11]): 11000 nM | clonogenicity (MCF7 cells): marked concentration-dependent reduction of clonogenicity | stability in solution [12]: stable | genomic regions containing H3K9me2 on chr3 and chrX [13]: significantly fewer genomic regions containing H3K9me2 | mechanism of action versus peptide substrate (G9a; Km of the peptide increased linearly with UNC0638 concentration): competitive with the peptide substrate | mechanism of action versus cofactor SAM (G9a; apparent Km of SAM remained constant): noncompetitive with cofactor SAM | IC50 (PRMT1): > 10000 nM | IC50 (PRMT1; assay results from BPS Bioscience): inactive
